Experimental data reported in ChEMBL document CHEMBL1145403, “Structure-based design of flavonoid compounds as a new class of small-molecule inhibitors of the anti-apoptotic Bcl-2 proteins” (J Med Chem, 2007).
Activity calls are given as the source filed them. The calls are words filed in the database; no cut-off is given here.

How the values were obtained:
MDA-MB-231 [1] = experiment: Growth inhibition of human MDA-MB-231 cells after 4 days by WST-based assay; assay type: functional, cell-based; conditions: MDA-MB-231, 96 h
Method in brief: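 Cells seeded at 3-4 × 10^3/well together with graded compound concentrations and cultured 4 days. WST-8 added at 10% final, then 2-3 h at 37°C. Absorbance read at 450 nm. IC50 = 50% growth inhibition relative to untreated cells.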

[2] = molecular target: Apoptosis regulator Bcl-2 (Homo sapiens, UniProt P10415); experiment: Displacement of FAM-Bim peptide from human Bcl2 by fluorescence polarization assay
Apoptosis regulator Bcl-2, sequence (P10415 whole entry): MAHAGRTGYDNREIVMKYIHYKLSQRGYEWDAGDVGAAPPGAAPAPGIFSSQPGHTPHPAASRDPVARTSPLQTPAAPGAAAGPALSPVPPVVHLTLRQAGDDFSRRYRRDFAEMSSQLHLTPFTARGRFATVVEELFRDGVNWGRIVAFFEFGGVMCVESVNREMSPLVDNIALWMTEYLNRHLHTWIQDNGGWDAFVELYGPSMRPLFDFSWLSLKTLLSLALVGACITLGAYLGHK

[3] = molecular target: Induced myeloid leukemia cell differentiation protein Mcl-1 (Homo sapiens, UniProt Q07820); experiment: Displacement of FAM-Bim peptide from human Mcl1 by fluorescence polarization assay
Induced myeloid leukemia cell differentiation protein Mcl-1, sequence (Q07820 whole entry): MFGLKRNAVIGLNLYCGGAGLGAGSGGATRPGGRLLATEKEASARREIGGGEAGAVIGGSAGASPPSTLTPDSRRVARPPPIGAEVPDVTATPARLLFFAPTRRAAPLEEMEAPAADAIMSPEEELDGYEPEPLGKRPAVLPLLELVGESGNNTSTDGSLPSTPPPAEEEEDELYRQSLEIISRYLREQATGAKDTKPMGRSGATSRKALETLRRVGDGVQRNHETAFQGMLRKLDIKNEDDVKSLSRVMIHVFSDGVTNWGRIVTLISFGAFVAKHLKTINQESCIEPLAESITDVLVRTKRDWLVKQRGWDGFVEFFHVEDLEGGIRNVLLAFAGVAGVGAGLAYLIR
Method in brief: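 Compound added from DMSO, 4 h incubation, polarization at ex 485/em 530 nm. IC50 by nonlinear least-squares fit; Ki from the FP equation.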

MDA-MB-231 [4] = experiment: Induction of apoptosis in human MDA-MB-231 cells after 3 days by Annexin V/propidium iodide staining-based flow cytometry
MDA-MB-231 [5] = experiment: Induction of apoptosis in human MDA-MB-231 cells at 1 uM after 3 days by Annexin V/propidium iodide staining
MDA-MB-231 [6] = experiment: Induction of apoptosis in human MDA-MB-231 cells at 0.5 uM after 3 days by Annexin V/propidium iodide staining-based flow cytometry

IC50 (MDA-MB-231 [1]) [nM] | Ki [2] [nM] | Ki [3] [nM] | Activity [2] | Activity [3] | SMILES | Activity (MDA-MB-231 [4]) | Activity (MDA-MB-231 [5]) [%] | Activity (MDA-MB-231 [6]) [%]
5300 | 340 | 400 |  |  | Cc1oc2c(CC(C)C)c(O)c(O)c(O)c2c(=O)c1-c1ccccc1 |  |  | 
30000 | 730 | 1690 |  |  | Cc1cc(=O)c2c(O)c(O)c(O)c(CC(C)C)c2o1 |  |  | 
110 | 17 | 18 |  |  | Cc1oc2c(CC(C)C)c(O)c(O)c(O)c2c(=O)c1-c1ccc(-c2c(C)oc3c(CC(C)C)c(O)c(O)c(O)c3c2=O)cc1 | Dose-dependent effect | 64.4 | 24.5
> 100000 |  |  | inactive | inactive | COc1c(OC)c(OC)c2c(=O)c(-c3ccc(-c4c(C)oc5c(CC(C)C)c(OC)c(OC)c(OC)c5c4=O)cc3)c(C)oc2c1CC(C)C |  |  | 

SMILES | IC50 (MDA-MB-231 [1]) [nM] | Ki [2] [nM] | Ki [3] [nM] | Activity [2] | Activity [3] | Activity (MDA-MB-231 [4]) | Activity (MDA-MB-231 [5]) [%] | Activity (MDA-MB-231 [6]) [%]
Cc1cc2c(C(C)C)c(O)c(O)c(C=O)c2c(O)c1-c1c(C)cc2c(C(C)C)c(O)c(O)c(C=O)c2c1O [GOSSYPOL] | 1900 |  | 280 |  |  |  |  | 
